ChEMBL document CHEMBL1124424, “Effects of steroid D-ring modification on suicide inactivation and competitive inhibition of aromatase by analogues of androsta-1,4-diene-3,17-dione” (J Med Chem, 1989)

Key:
Aromatase [1] = biological target: T1, Aromatase (Homo sapiens, UniProt P11511); assay: Competitive inhibition of binding to human placental aromatase Cytochrome P450 19A1
T1 sequence (P11511 whole entry): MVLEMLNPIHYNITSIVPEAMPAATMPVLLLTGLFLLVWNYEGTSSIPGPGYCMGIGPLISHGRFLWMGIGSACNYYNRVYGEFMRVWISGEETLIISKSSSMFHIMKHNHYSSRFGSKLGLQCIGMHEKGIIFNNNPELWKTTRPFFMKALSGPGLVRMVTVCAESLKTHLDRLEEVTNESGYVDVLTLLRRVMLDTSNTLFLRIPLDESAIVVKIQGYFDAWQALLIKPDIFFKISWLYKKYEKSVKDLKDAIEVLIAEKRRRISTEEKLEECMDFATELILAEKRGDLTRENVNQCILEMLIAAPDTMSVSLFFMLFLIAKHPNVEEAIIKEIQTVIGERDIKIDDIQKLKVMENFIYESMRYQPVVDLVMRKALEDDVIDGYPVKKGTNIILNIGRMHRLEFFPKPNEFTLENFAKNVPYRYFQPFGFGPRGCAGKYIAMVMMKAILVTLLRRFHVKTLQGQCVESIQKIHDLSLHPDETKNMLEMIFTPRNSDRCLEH

Aromatase [2] = biological target: T1, Aromatase; assay: Ratio of Ki to Km for human placental cytochrome P450 19A1
Outline: (§1)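 Human placental microsomes (stored at -70 °C) in incubation buffer containing 4% by weight propylene glycol. Aromatase assays ran 1–5 min with five androstenedione concentrations (0.05–1.0 μM) and varied inhibitor concentrations. Ki is the average of two determinations at each of two inhibitor concentrations, with average deviation. Androstenedione Km was determined in each experiment, and the Ki/Km ratio was calculated.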

Aromatase [3] = biological target: T1, Aromatase; assay: Inactivation rate (Ki) of human placental Cytochrome P450 19A1
Outline: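 Inhibitor at four concentrations, in duplicate, was preincubated for various times with human placental microsomes and NADPH in buffer with 4% propylene glycol. Tritiated androstenedione was then added and residual aromatase activity assayed over 5 min. Loss was corrected against inhibitor-free controls, and first-order slopes gave k_app. Apparent Ki and k_inact came from a reciprocal k_app vs reciprocal concentration plot, with limiting t1/2 = ln2/k_inact.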

Aromatase [4] = biological target: T1, Aromatase; assay: Competitive inhibition of binding to human placental Cytochrome P450 19A1; outline: as §1
[5] = Limiting t1/2 is the half life of aromatase inactivation in the presence of saturating concentrations of inhibitor
Outline: (§2)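 Human placental microsomes (stored -70 °C; protein 8.9–16.4 mg/mL, specific activity 34–101 pmol min⁻¹ (mg protein)⁻¹) preincubated with NADPH and four inhibitor concentrations for various times, in buffer with 4% propylene glycol. Tritiated androstenedione then added and remaining aromatase activity assayed 5 min. Duplicates averaged. Activity corrected against inhibitor-free controls. Apparent Ki and kinact from double-reciprocal plot of kapp vs inhibitor concentration. Limiting t1/2 = ln2/kinact.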

Aromatase [6] = biological target: T1, Aromatase; assay: Inactivation rate (Ki) for human placental aromatase Cytochrome P450 19A1
Aromatase [7] = biological target: T1, Aromatase; assay: Inactivation rate (Ki) for human placental Cytochrome P450 19A1; outline: as §2

Compound | Ki (Aromatase [1]) [µM] | Ratio (Aromatase [2]) | Limiting t1/2 [5] [min] | also measured
CCC(=O)C1(C)CCC2C(CCC3=CC(=O)C=CC32C)C1 (stereo not drawn) | 97 | 1833 |  | 
CC(=O)C1(C)CCC2C(CCC3=CC(=O)C=CC32C)C1 (stereo not drawn) | 45 | 670 |  | 
CC(=O)OCC1(C)CCC2C(CCC3=CC(=O)C=CC32C)C1 (stereo not drawn) | 13 | 273 |  | 
CC1(C=O)CCC2C(CCC3=CC(=O)C=CC32C)C1 (stereo not drawn) |  |  |  | Ki (Aromatase [3]): 3.98 µM
CC1(C(=O)O)CCC2C(CCC3=CC(=O)C=CC32C)C1 (stereo not drawn) | 893 | 18651 |  | 
CC1C2CCC3=CC(=O)C=CC3(C)C2CCC1(C)C(=O)O (stereo not drawn) |  | 23234 |  | Ki (Aromatase [4]): 1200 µM
C[C@]12C=CC(=O)C=C1CC[C@@H]1[C@@H]2CC[C@]2(C)C(=O)OC[C@@H]12 | 0.41 |  | 6.2 | Ki (Aromatase [6]): 390 nM
COC(=O)C1(C)CCC2C(CCC3=CC(=O)C=CC32C)C1 (stereo not drawn) |  | 1898 |  | Ki (Aromatase [4]): 130 µM
CC1(CO)CCC2C(CCC3=CC(=O)C=CC32C)C1 (stereo not drawn) |  |  |  | Ki (Aromatase [3]): 8.56 µM
CC12CCCC1C1CCC3=CC(=O)C=CC3(C)C1CC2 (stereo not drawn) | 0.69 | 8.8 | 15.2 | Ki (Aromatase [7]): 1100 nM
COC(=O)C1(C)CCC2C(CCC3=CC(=O)C=CC32C)C1C (stereo not drawn) | 103 | 2600 |  | 
C[C@]12C=CC(=O)C=C1CC[C@@H]1[C@@H]2CC[C@]2(C)C(=O)CC[C@@H]12 [ANDROSTENEDONE] |  |  | 12.6 | 
C[C@]12CCC(=O)C[C@@H]1CC[C@@H]1[C@@H]2CC[C@]2(C)[C@@H](O)CC[C@@H]12 [STANOLONE] |  | 10.6 | 12.9 | Ki (Aromatase [7]): 1550 nM; Ki (Aromatase [4]): 0.22 µM
